Screens (PubChem)
An excerpt weighted towards active compounds, which were near 5.1% of everything screened.
STAT1 inh – inhibitors of IFN-gamma induced STAT1 signaling. NIH 3T3 STAT1-luciferase reporter, luminescence. inhibition, % at 5.5 µM. 200,000 compounds, 0.35% hits. AID 920;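 active = inhibition above a set limit, the mean inhibition across all tested compounds plus 3 SD, cut at about 34% in these data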;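 note: 0% = IFN-gamma with DMSO and 100% = IFN-gamma with 300 µM nifuroxazide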
STAT1 act – STAT1 signaling activation; NIH 3T3 STAT1-luciferase reporter, IFN-gamma, luminescence; 100% = IFN-gamma alone, no compound; 200,000 compounds, 2.6% hits; activation (% of control), % at 5.5 µM; AID 932;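 active = activation above the screen-wide mean activation plus 3 SD, cut at about 130% in these data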;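 note: raw ratio to IFN-gamma control signal so 100% means no change and 0% no light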
NF-kB expr up – compounds increasing NF-kB expression in human neuronal cells. NF-kB reporter expression; hits give high values. fold change at 12.5 µM. 190,000 compounds, 1.6% hits. AID 1239; in the data active = fold change above about 3.3
STAT3 blocker – STAT3 signaling inhibition | AID 862 | 190,000 compounds, 0.89% hits | U3A cells, IL-6 STAT3-luciferase reporter, luminescence; host cell line lacks STAT1 | inhibition, % at 5.5 µM;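 active = inhibition above the mean inhibition across all screened compounds plus 3 SD, cut at about 44% in these data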;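 note: 0% = DMSO only wells and 100% = 100 µM nifuroxazide control wells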
APP 5'UTR act – activates APP 5'UTR luciferase reporter; SH-SY5Y APP 5'UTR luciferase reporter, luminescence; zero percent = DMSO vehicle wells; activation, % at 2 µM; 190,000 compounds, 1% hits; AID 1276;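 active = activation above a set limit, based on mean plus 3 SD of controls, cut at about 140% in these data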
STAT3 activator – increases IL-6 driven STAT3 reporter signal; U3A cells, IL-6 STAT3-luciferase reporter, luminescence; 100% = signal with IL-6 EC80 alone; activation (% of control), % at 5.6 µM; 190,000 compounds, 0.91% hits; AID 871;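 active = activation above the screen-wide mean of compound activation plus 3 SD, cut at about 130% in these data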;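 note: 0% = background luminescence of wells with medium and substrate only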
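Detection: reporter luminescence signal / Assay system: STAT1-lacking human U3A cells, STAT3 luciferase reporter / Incubation: compound pre-incubation 1 h before IL-6, then 6 h stimulation at 37 °C / Control set: IL-6-only high control / Read-out: % activation relative to IL-6 control / Probe or stimulus: Interleukin-6, 33 ng/mL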
* marks the source's active call; other numbers are inactive results.

How did CC(C(=O)NCC1CCCO1)n1cc([N+](=O)[O-])cn1 (stereo unspecified) do in these assays?
STAT1 inh: -2; STAT1 act: 101; NF-kB expr up: 0.91; STAT3 blocker: 13; APP 5'UTR act: 26; STAT3 activator: 94

Results for N/C(=N\OCc1ccc([N+](=O)[O-])cc1)c1ccccn1 ?
STAT1 inh: 90*; STAT1 act: 16; NF-kB expr up: 1.6; STAT3 blocker: 110*; APP 5'UTR act: 34; STAT3 activator: 12

Results for C/C(Cc1ccccc1)=N\NC(=O)C1CCCCC1 ?
STAT1 inh: 0; STAT1 act: 101; NF-kB expr up: 1.1; STAT3 blocker: -8; APP 5'UTR act: -13; STAT3 activator: 106

What do the screens show for `CN=c1scc(-c2cccs2)n1/N=C/c1ccc(O)c(O)c1O`?
STAT1 inh: 47*; STAT1 act: 58; NF-kB expr up: 5*; STAT3 blocker: 45*; APP 5'UTR act: -21; STAT3 activator: 64

How did COc1ccc(OC)c(S(=O)(=O)n2nnc3cc(Cl)ccc32)c1 do in these assays?
STAT1 inh: 5; STAT1 act: 95; NF-kB expr up: 1.1; STAT3 blocker: 5; APP 5'UTR act: 7; STAT3 activator: 98

What do the screens show for `CCCC(C(=O)NC1=NCCS1)c1ccccc1` (stereo unspecified)?
STAT1 inh: 10; STAT1 act: 92; NF-kB expr up: 1.1; STAT3 blocker: 5; APP 5'UTR act: 1; STAT3 activator: 100

What do the screens show for `CCOC(=O)C1(CCCc2ccccc2)CCN(CC(O)CO)CC1` (stereo unspecified)?
STAT1 inh: 1; STAT1 act: 98; NF-kB expr up: 0.93; STAT3 blocker: -10; APP 5'UTR act: -1; STAT3 activator: 111

Results for Oc1cc(NCc2cccnc2)ccc1-c1nc2ccccc2o1 ?
STAT1 inh: -37; STAT1 act: 134*; NF-kB expr up: 2.5; STAT3 blocker: 10; APP 5'UTR act: 155*; STAT3 activator: 96

What do the screens show for `CCOC(=O)C1(CCCc2ccccc2)CCN(C(=O)CCn2cncn2)CC1`?
STAT1 inh: -10; STAT1 act: 108; NF-kB expr up: 0.71; STAT3 blocker: 4; APP 5'UTR act: 16; STAT3 activator: 99

What do the screens show for `CC(C)c1ccc(/C=N/NC(=O)c2ccccc2Cl)cc1`?
STAT1 inh: -46; STAT1 act: 139*; NF-kB expr up: 1.7; STAT3 blocker: -11; APP 5'UTR act: -61; STAT3 activator: 115

Results for COc1ccc2occ(C(=O)c3ccccc3)c2c1 ?
STAT1 inh: -43; STAT1 act: 135*; NF-kB expr up: 0.92; STAT3 blocker: 11; APP 5'UTR act: 36; STAT3 activator: 94

What do the screens show for `CC(C)CC(=O)Nc1ccc2oc(-c3cccnc3)nc2c1`?
STAT1 inh: -26; STAT1 act: 124; NF-kB expr up: 2.1; STAT3 blocker: 10; APP 5'UTR act: 50; STAT3 activator: 96

What do the screens show for `Cc1cc(-n2c(C)cc(C(=O)CSc3nnc4sc5ccccc5n34)c2C)no1`?
STAT1 inh: -2; STAT1 act: 102; NF-kB expr up: 0.95; STAT3 blocker: 10; APP 5'UTR act: 7; STAT3 activator: 96

What do the screens show for `COc1ccc(S(=O)(=O)Nc2ccccn2)cc1OC`?
STAT1 inh: 6; STAT1 act: 94; NF-kB expr up: 1.2; STAT3 blocker: 1; APP 5'UTR act: -7; STAT3 activator: 99

Results for Cc1nn2cc(-c3ccc(Cl)cc3)cnc2c1Cl ?
STAT1 inh: -45; STAT1 act: 140*; NF-kB expr up: 3.4*; STAT3 blocker: 9; APP 5'UTR act: 155*; STAT3 activator: 94

What do the screens show for `CCOC(=O)c1c(C)oc2c1c(CN1CCN(C(=O)OCC)CC1)c(O)c1ccccc12`?
STAT1 inh: 0; STAT1 act: 100; NF-kB expr up: 4.3*; STAT3 blocker: -38; APP 5'UTR act: 157*; STAT3 activator: 129

Results for Cc1cc(/C=C2/SC(=S)N(c3cccc(Cl)c3)C2=O)c(C)n1-c1cccnc1 ?
STAT1 inh: 19; STAT1 act: 86; STAT3 blocker: 67*; APP 5'UTR act: -6; STAT3 activator: 44

How did Cn1c(SCc2ccccc2F)nnc1-c1ccccn1 do in these assays?
STAT1 inh: -46; STAT1 act: 142*; NF-kB expr up: 1.8; STAT3 blocker: 14; APP 5'UTR act: 35; STAT3 activator: 96

Results for COc1ccc(/C(N)=N/OC(=O)c2cccc([N+](=O)[O-])c2C)cc1 ?
STAT1 inh: -12; STAT1 act: 110; NF-kB expr up: 1.3; STAT3 blocker: -31; APP 5'UTR act: 24; STAT3 activator: 134*

How did COc1ccc(CC(NC(C)=O)C(=O)NC2CCN(c3nnnn3-c3ccccc3)CC2)cc1OC (stereo unspecified) do in these assays?
STAT1 inh: -1; STAT1 act: 101; NF-kB expr up: 1.3; STAT3 blocker: 6; APP 5'UTR act: 12; STAT3 activator: 100

How did CCOC(=O)c1ccc2nc3c(cc2c1)CCS3 do in these assays?
STAT1 inh: -38; STAT1 act: 135*; NF-kB expr up: 2.2; STAT3 blocker: 19; APP 5'UTR act: 45; STAT3 activator: 86

What do the screens show for `CCC(Sc1ncnc2c1nnn2-c1ccc(F)cc1)C(=O)OC` (stereo unspecified)?
STAT1 inh: -19; STAT1 act: 117; NF-kB expr up: 2.1; STAT3 blocker: 4; APP 5'UTR act: 9; STAT3 activator: 97

Results for Cn1cccc1C(=O)C(=O)Nc1ccccc1C(F)(F)F ?
STAT1 inh: -43; STAT1 act: 139*; NF-kB expr up: 1.8; STAT3 blocker: 13; APP 5'UTR act: 57; STAT3 activator: 91

How did CNC(=O)/C(C#N)=C/c1c(N(Cc2ccccc2)Cc2ccccc2)nc2ccccn2c1=O do in these assays?
STAT1 inh: -1; STAT1 act: 101; NF-kB expr up: 0.35; STAT3 blocker: -4; APP 5'UTR act: 22; STAT3 activator: 99

Results for C=CCSC1=N/C(=C\c2cc(OCC)c(OC(C)=O)c([N+](=O)[O-])c2)C(=O)S1 ?
STAT1 inh: 4; STAT1 act: 96; NF-kB expr up: 1.6; STAT3 blocker: -7; APP 5'UTR act: 1; STAT3 activator: 104

How did c1cc2c(cc1Nc1nc(-c3ccc4c(c3)OCO4)cs1)OCCO2 do in these assays?
STAT1 inh: -40; STAT1 act: 137*; NF-kB expr up: 1.2; STAT3 blocker: 9; APP 5'UTR act: 25; STAT3 activator: 92

How did CCOc1cccc(C(=O)Nc2nc(-c3ccc(S(=O)(=O)N4CCOCC4)cc3)cs2)c1 do in these assays?
STAT1 inh: 35*; STAT1 act: 69; NF-kB expr up: 0.53; STAT3 blocker: 34; APP 5'UTR act: -4; STAT3 activator: 73

Results for Cc1ccc2oc(C(=O)Nc3nnc(C)s3)c(C)c2c1 ?
STAT1 inh: -44; STAT1 act: 141*; NF-kB expr up: 4.7*; STAT3 blocker: 27; APP 5'UTR act: 8; STAT3 activator: 77
